High-throughput results from PubChem BioAssay.
MrgX1 antag: human MrgX1 receptor antagonism, primary screen | MRGX1-HEK293 calcium flux, Fluo-4, BAM8-22 antagonism; hits give low values | B-score at 10 µM | 310,000 tested, 1.3% active;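 active means calcium-response B-score plate-corrected more than 3 library SD below zero, starting fluorescence within 5 deviations, no agonist response on first addition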;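 further: peak minus trough fluorescence over baseline after final BAM8-22 challenge near maximal dose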
Target sequence (Q96LB2 whole entry, looked up): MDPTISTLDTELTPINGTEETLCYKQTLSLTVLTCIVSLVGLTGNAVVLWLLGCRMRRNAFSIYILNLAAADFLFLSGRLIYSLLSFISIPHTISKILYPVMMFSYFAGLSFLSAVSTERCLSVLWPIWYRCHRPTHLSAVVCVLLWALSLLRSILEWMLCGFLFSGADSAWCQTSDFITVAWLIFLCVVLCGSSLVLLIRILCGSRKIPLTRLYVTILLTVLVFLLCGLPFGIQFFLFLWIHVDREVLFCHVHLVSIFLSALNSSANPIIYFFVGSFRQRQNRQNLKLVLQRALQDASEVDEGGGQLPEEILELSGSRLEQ
MrgX1 ag: human MrgX1 receptor agonism, primary screen; B-score at 10 µM; 310,000 tested, 0.44% active; AID 588627; MrgX1-HEK293 cells, Fluo-4 calcium fluorescence, agonist mode; hits give high values;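 active means calcium response B-score plate-corrected fluorescence ratio at least 3 library SD, with starting fluorescence B-score inside 5 SD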
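System: HEK293 cells stably expressing human MrgX1 receptor; Dosing: test compound in the initial addition of three; Schedule: overnight plating, then 30 min 37 °C plus 30 min room-temperature dye loading; Detection: kinetic calcium dye fluorescence, Fluo-4 NW; Controls: per-plate positive and negative controls for Z′ factor.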
RGS4 pot: RGS4 potentiation or activation. 310,000 tested, 0.92% active. AID 463111. HEK293 M3R/inducible RGS4, carbachol calcium flux Fluo4; hits give low values. B-score at 10 µM;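 active means B-score of the integrated calcium signal more than 4 SD below the library mean, with starting fluorescence not abnormally high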;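 further: negative B-score means reduced calcium response which marks RGS4 activation or potentiation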
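Detection: kinetic calcium fluorescence imaging with Fluo4-AM dye, 2 µM / Material: HEK293 cells with stable M3R and inducible RGS4 / Schedule: recording 10 s baseline at 1 Hz, 100 s post-agonist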
RGS4 inh: inhibitors of human RGS4; P49798; HEK293 M3R/RGS4 inducible, Fluo-4 calcium flux; hits give high values; triggered by carbachol at its EC20; B-score at 10 µM; 310,000 tested, 0.45% active; AID 463165;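 active means B-score, a plate-corrected calcium signal, over three deviations above library mean, with baseline fluorescence within five deviations of library mean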;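 further: RGS4 expression induced by doxycycline in cells with stable M3 receptor; B-score is computed from the integrated fluorescence ratio over baseline after carbachol; higher B-score means a larger calcium signal and so more RGS4 inhibition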
Target sequence (P49798 whole entry, looked up): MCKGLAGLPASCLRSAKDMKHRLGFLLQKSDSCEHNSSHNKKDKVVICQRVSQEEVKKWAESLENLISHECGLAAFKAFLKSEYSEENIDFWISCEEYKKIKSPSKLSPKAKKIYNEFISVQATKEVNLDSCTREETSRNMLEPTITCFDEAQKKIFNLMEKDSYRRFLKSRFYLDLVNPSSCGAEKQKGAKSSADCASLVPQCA
MrgX1 allo act: human MrgX1 positive allosteric modulation, primary screen | Q96LB2 | MrgX1-HEK293, Fluo-4 calcium flux, FDSS; hits give high values | B-score at 10 µM | 310,000 tested, 0.63% active;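 active means plate-corrected calcium response at least 3 library SD above typical, normal starting fluorescence, not activating the receptor alone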;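 further: compound read alongside a low EC10 to EC30 dose of BAM8-22 agonist; peak minus trough fluorescence over baseline measured at the second addition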
RGS4 activ val: RGS4 activation, validation assay; HEK293 M3R/RGS4 inducible, carbachol calcium flux Fluo4; shares compounds with RGS4 pot; 1,100 tested, 89% active; inhibition, % at 10 µM;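 active means inhibition above 3 SD of the buffer control wells, cut at about 41% in these data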;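 further: signal is the integrated peak-minus-minimum Fluo4 fluorescence over baseline ratio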
M3R Ca counter: activity in cells without induced RGS4 expression; inhibition, % at 10 µM; 1,100 tested, 82% active; shares compounds with RGS4 pot; AID 602283; HEK293 M3R non-induced RGS4, Fluo4 calcium flux; after carbachol challenge at its EC90;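 active means inhibition exceeding 3 SD of buffer-only control wells, cut at about 26% in these data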;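 further: percent drop in integrated peak-minus-baseline over baseline Fluo4 ratio after carbachol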
Active calls of the source: *; i = inactive; . = not tested or not shown. Compounds with a hit are over-represented: about 3.5% of the library has one in this group of screens.

SMILES | MrgX1 antag | MrgX1 ag | RGS4 pot | RGS4 inh | MrgX1 allo act | RGS4 activ val | M3R Ca counter
Cc1ccc(N(CCC#N)C(=O)CN2C(=O)NC(Cc3ccccc3)C2=O)cc1 (stereo not drawn) | i | i | i | i | i | . | .
CCCN1C(=O)/C(=C/c2ccc(C)s2)SC1=Nc1ccc(OC)cc1 | i | i | i | i | i | . | .
O=C1NCCO1 | i | i | . | . | i | . | .
CC(/C=N/n1c(-c2ccc(C)cc2)n[nH]c1=S)=C\c1ccco1 | i | i | i | i | i | . | .
Cc1csc(NC(=O)c2c(O)c3c(n(CC(C)C)c2=O)CCCC3)n1 | i | i | -8.9* | i | i | 57* | 0
CCOC(=O)[C@H]1[C@H]2COc3cc(OC)ccc3[C@@H]2N2C(=O)c3cc(OC)c(OC)cc3NC(=O)[C@@]12C | i | i | . | . | i | . | .
CCC(=O)N1CCc2cc(S(=O)(=O)CCC(=O)Nc3cccc(C)n3)ccc21 | i | i | i | i | i | . | .
CCOc1ccc(Br)cc1C1C(C(=O)OC)=C(N)Oc2cc(N(C)C)ccc21 (stereo not drawn) | i | i | -9.2* | i | i | 92* | 69*
O=C(Nc1ccc(Cl)c(Cl)c1)Nc1cc(S(=O)(=O)N2CCOCC2)ccc1N1CCCC1 | i | i | -9.2* | i | i | 72* | 27*
O=C(C[n+]1cc(-c2ccc(Cl)c(Cl)c2)n2c1CCC2)N1c2ccccc2Sc2ccccc21 | i | i | -11* | i | i | 93* | 95*
C[n+]1cccc2ccc3c(c21)OC(N)=C(C#N)C3c1ccccc1 (stereo not drawn) | i | i | -12* | i | i | 76* | 84*
CC1CCC(=C(C#N)C(=O)Nc2cccc(Cl)c2)CC1 (stereo not drawn) | i | i | i | i | i | . | .
O=C(NCc1ccc(F)cc1)C(Cc1ccccc1)n1cccc1 (stereo not drawn) | i | i | i | i | i | . | .
Cn1cccc1/C=C1\SC(=Nc2ccccc2)NC1=O | i | i | i | i | i | . | .
CCCCC(CC)C(=O)Oc1ccc(O)c(C(C)(C)C)c1 (stereo not drawn) | i | i | -7.7* | i | i | 92* | 87*
NC(=O)C[N+]1(CC#CC(O)(c2ccccc2)c2ccccc2)CCCC1 | i | i | -12* | i | i | 52* | 0
COc1ccc(-n2c3c(cc(C(=O)Nc4ccc(C)cc4)c2=O)C(=O)CCC3)cc1 | i | i | i | i | i | . | .
COc1ccc(S(=O)(=O)N2CCC(C(=O)NCc3ccccc3)CC2)cc1OC | i | i | i | i | i | . | .
COc1cccc(C(=O)NCC2CCN(c3ccc(S(=O)(=O)N4CCOCC4)cc3)CC2)c1 | i | i | -8.6* | i | i | 92* | 58*
Cc1c(CCOC(=O)C23CC4CC(CC(C4)C2)C3)sc[n+]1Cc1ccccc1 | i | i | -12* | i | i | 92* | 61*
C[n+]1c(-c2ccccc2)sc([S-])c1-c1ccccc1 | i | i | i | i | i | . | .
COc1ccc(C(=O)COC(=O)Cn2[nH]c(=O)c3ccccc3c2=O)c(OC)c1 | i | i | i | i | i | . | .
C=CCN(C(=O)CCC(=O)Nc1cc(C)on1)C(C(=O)NC1CCCC1)c1ccc(CC)cc1 (stereo not drawn) | i | i | i | i | i | . | .
COc1ccccc1C(=O)Nc1nc(-c2ccc3c(c2)OCCO3)cs1 | i | i | -8.8* | i | i | 88* | 62*
O=C(CNC1CCCCCC1)Nc1ccc(S(=O)(=O)NC2CC2)cc1 | i | i | -7.7* | i | i | 64* | 84*
SMILES | MrgX1 antag | MrgX1 ag | RGS4 pot | RGS4 inh | MrgX1 allo act | RGS4 activ val | M3R Ca counter
Nc1cc(=O)[nH]c(SCC(=O)Nc2ccc(Oc3ccccc3)cc2)n1 | i | i | -10* | i | i | 0 | 0
CN(C)CC#CCOC(c1ccccc1)c1ccccc1 | i | i | -8.9* | i | i | 92* | 72*
COCCn1c(Cc2cccn2C)nnc1SCC(=O)NCc1ccc2c(c1)OCO2 | i | i | i | i | i | . | .
COc1ccc(CC(=O)Nc2cccc(-c3nnc(-c4ccccc4)o3)c2)cc1OC | . | . | -9* | i | . | 93* | 81*
O=C(NCc1ccccn1)C(=O)NCC1OCCCN1S(=O)(=O)c1cc(F)ccc1F (stereo not drawn) | i | i | i | i | i | . | .
CC(CCc1ccccc1)NC(=O)CNC(=O)c1cccs1 (stereo not drawn) | i | i | i | i | i | . | .
Cc1ccc2c(c1)N(C(=O)CCC(=O)NCCN1CCOCC1)CC(C)O2 (stereo not drawn) | i | i | i | i | i | . | .
O=C(NCC1CCCO1)c1csc2c1CCCCC2 (stereo not drawn) | i | i | -9.1* | i | i | 0 | 0
COc1ccc(CN=Cc2c(O)[nH]c3ccccc23)cc1 | i | i | i | i | i | . | .
Cc1ccc(-c2csc(NC(=O)c3cc([N+](=O)[O-])ccc3N3CCOCC3)n2)cc1 | i | i | i | i | i | . | .
CCOc1ccc(S(=O)(=O)n2cnc3cc(C)c(C)cc32)cc1 | i | i | -9.9* | i | i | 94* | 95*
CC(C)N(CC#CC(O)(c1ccccc1)c1ccccc1)CCO | i | i | -8.6* | i | i | 91* | 52*
CC(C)(C)CC(C)(C)NCC(O)COc1ccc2c(c1)CCC2 (stereo not drawn) | i | i | -10* | i | i | 92* | 55*
O=[N+]([O-])c1cc(F)c2cccnc2c1O | i | i | i | i | i | . | .
CC(=O)NC(=O)c1cnn(-c2ccccc2)c1N | i | i | -8.8* | i | i | 0 | 0
CCN(CC)CCCNC(=O)c1ccc2c(SCC(=O)O)c3c(nc2c1)CCC3 | i | i | i | i | i | . | .
CCOC(=O)CC(=O)CSc1nc(-c2cccnc2)cc(C)c1C#N | -4.9* | i | i | i | i | . | .
COc1ccc(N2CCN(C(c3ccc4ncccc4c3)c3nnnn3C(C)C)CC2)cc1 (stereo not drawn) | i | i | i | i | i | . | .
Cc1ccc(-c2nc(-c3ccc(Cl)cc3)sc2CC(=O)O)c(C)c1 | i | i | i | i | i | . | .
